Measurements taken from ChEMBL document CHEMBL4428038, “Overcoming chloroquine resistance in malaria: Design, synthesis and structure-activity relationships of novel chemoreversal agents” (Eur J Med Chem, 2016).
Activity calls are given as the source filed them. The calls are words filed in the database; no cut-off is given here.

Tests used:
Plasmodium falciparum K1 [1] = test: Inhibition of CRT CVIET haplotype mutant in Plasmodium falciparum K1 isolate MRA-159 infected in erythrocytes assessed as chloroquine-coumarin probe accumulation at 10 uM after 10 hrs by Hoechst 33342 staining based flow cytometry (reference value: 35.57 +/- 3.84%); assay type: cell-based; design: scale not given: the % may be the effect or the level left
How it was run: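 Infected erythrocyte cultures at 2.5% hematocrit and 7–12% parasitemia, synchronized to late-ring/early-trophozoite stage, were incubated with chloroquine-coumarin probe plus test agent for 10 h at 37 C. Cells were then washed, resuspended in PBS and read by flow cytometry (405 nm excitation, 450/50 filter). Hoechst-stained duplicate wells set parasitemia. Uptake = % infected erythrocytes fluorescent. Controls: PBS (negative), desipramine and parent compound (positive). ≥3 independent experiments; mean ± SEM.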

[2] = Permeability of compound incubated for 16 hrs at pH 7.4 by PAMPA; assay type: ADME; settings: read-out: Peff
Plasmodium falciparum [3] = test: Intrinsic antimalarial activity against chloroquine-resistant Plasmodium falciparum K1 isolate MRA-159 harboring CRT CVIET haplotype mutant assessed as reduction in parasite viability at 500 nM; assay type: functional, organism-based
Plasmodium falciparum [4] = test: Intrinsic antimalarial activity against chloroquine-resistant Plasmodium falciparum Dd2 isolate MRA-156 harboring CRT K76T mutant assessed as reduction in parasite viability at 500 nM; assay type: functional, organism-based
[5] = system: T1, Chloroquine resistance transporter (Plasmodium falciparum), Q9N623 [K76T]; test: Inhibition of CRT K76T mutant in chloroquine-resistant Plasmodium falciparum NHP4559 assessed as reversal of chloroquine resistance by measuring reduction in chloroquine IC50 at 500 nM relative to chloroquine alone
T1 sequence (whole entry): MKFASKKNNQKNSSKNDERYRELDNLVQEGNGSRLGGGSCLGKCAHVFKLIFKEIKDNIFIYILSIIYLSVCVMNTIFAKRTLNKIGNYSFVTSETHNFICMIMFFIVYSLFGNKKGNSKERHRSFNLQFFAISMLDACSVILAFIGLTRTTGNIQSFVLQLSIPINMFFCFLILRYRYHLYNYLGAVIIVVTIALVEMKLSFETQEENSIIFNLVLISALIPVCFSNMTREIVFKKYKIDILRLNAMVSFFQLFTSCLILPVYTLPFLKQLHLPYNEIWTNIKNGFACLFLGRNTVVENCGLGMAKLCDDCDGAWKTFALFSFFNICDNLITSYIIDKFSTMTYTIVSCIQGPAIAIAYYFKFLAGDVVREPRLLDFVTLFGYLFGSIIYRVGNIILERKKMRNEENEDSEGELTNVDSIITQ

Plasmodium falciparum [6] = test: Intrinsic antimalarial activity against chloroquine/artemisinin-resistant Plasmodium falciparum NHP4773 harboring CRT K76T mutant assessed as reduction in parasite viability at 500 nM; assay type: functional, organism-based
Plasmodium falciparum [7] = test: Potentiation of chloroquine-induced antimalarial activity against chloroquine-sensitive Plasmodium falciparum HB3 isolate MRA-155 assessed as reduction in chloroquine IC50 at 500 nM relative to chloroquine alone; assay type: functional
[8] = Inhibition of CRT CVIET haplotype mutant in chloroquine-resistant Plasmodium falciparum K1 isolate MRA-159 assessed as reversal of chloroquine resistance by measuring reduction in chloroquine IC50 relative to chloroquine alone
How it was run: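 Chloroquine IC50 was determined in the presence of a fixed 500 nM chemoreversal agent, against chloroquine alone. The RMI is the ratio of chloroquine IC50 with agent to chloroquine IC50 alone. Mean of n = 3; two-tailed t test versus chloroquine without agent.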

[9] = Permeability of compound incubated for 6 hrs at pH 7.4 by PAMPA; assay type: ADME; settings: read-out: Peff
Plasmodium falciparum [10] = test: Intrinsic antimalarial activity against chloroquine-sensitive Plasmodium falciparum HB3 isolate MRA-155 assessed as reduction in parasite viability at 500 nM; assay type: functional, organism-based
[11] = system: T1, Chloroquine resistance transporter (Plasmodium falciparum), Q9N623 [K76T]; test: Inhibition of CRT K76T mutant in chloroquine/artemisinin-resistant Plasmodium falciparum ARS272 assessed as reversal of chloroquine resistance by measuring reduction in chloroquine IC50 at 500 nM relative to chloroquine alone
[12] = system: T1, Chloroquine resistance transporter (Plasmodium falciparum), Q9N623 [K76T]; test: Inhibition of CRT K76T mutant in chloroquine-resistant Plasmodium falciparum Dd2 isolate MRA-156 assessed as reversal of chloroquine resistance by measuring reduction in chloroquine IC50 at 500 nM relative to chloroquine alone
Plasmodium falciparum K1 [13] = test: Inhibition of CRT CVIET haplotype mutant in chloroquine-resistant Plasmodium falciparum K1 isolate MRA-159 assessed as reversal of chloroquine resistance by measuring reduction in chloroquine IC50 at 500 nM relative to chloroquine alone
Plasmodium falciparum [14] = test: Intrinsic antimalarial activity against chloroquine-resistant Plasmodium falciparum NHP4559 harboring CRT K76T mutant assessed as reduction in parasite viability at 500 nM; assay type: functional, organism-based
[15] = Therapeutic index, ratio of IC50 for TAMH to EC50 for chloroquine-resistant Plasmodium falciparum K1 isolate MRA-159 CRT CVIET haplotype mutant; assay type: toxicity; settings: mouse, TAMH cells; read-out: Ratio IC50/EC50
How it was run: (§1)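 Host-cell IC50 was measured by ATP-luminescence viability assay in TAMH hepatocytes (mean of n = 4 independent determinations) or AC10 cardiomyocytes. Each IC50 was divided by the K1 EC50, the concentration of chemoreversal agent that halves the chloroquine concentration needed for 50% parasite inhibition.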

[16] = system: T1, Chloroquine resistance transporter (Plasmodium falciparum), Q9N623 [K76T]; test: Inhibition of CRT K76T mutant in chloroquine/artemisinin-resistant Plasmodium falciparum ARS233 assessed as reversal of chloroquine resistance by measuring reduction in chloroquine IC50 at 500 nM relative to chloroquine alone
TAMH = test: Cytotoxicity against TAMH assessed as reduction in cell viability by CellTiter-Glo assay; assay type: cell-based; settings: Mus musculus
How it was run: (§2)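 For TAMH (hepatocyte line) and AC10 (cardiomyocyte line), viability was read by ATP luminescence (CellTiter-Glo), and the value reported is IC50.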

Plasmodium falciparum [17] = test: Intrinsic antimalarial activity against chloroquine-sensitive Plasmodium falciparum 3D7 isolate MRA-102 assessed as reduction in parasite viability at 500 nM; assay type: functional, organism-based
[18] = Therapeutic index, ratio of IC50 for human AC10 cells to EC50 for chloroquine-resistant Plasmodium falciparum K1 isolate MRA-159 CRT CVIET haplotype mutant; assay type: toxicity; settings: read-out: Ratio IC50/EC50; how it was run: as §1
[19] = Aqueous kinetic solubility of compound in pH 7.4 solution incubated for 24 hrs; assay type: physicochemical; settings: aqueous solution pH 7.4, pH 7.4; read-out: Kinetic_solubility
Plasmodium falciparum [20] = test: Intrinsic antimalarial activity against chloroquine/artemisinin-resistant Plasmodium falciparum ARS233 harboring CRT K76T mutant assessed as reduction in parasite viability at 500 nM; assay type: functional, organism-based
[21] = Resistance index, ratio of chloroquine IC50 for chloroquine-resistant Plasmodium falciparum K1 isolate MRA-159 CRT CVIET haplotype mutant to chloroquine IC50 for chloroquine-sensitive Plasmodium falciparum 3D7 isolate MRA-102 at 500 nM
How it was run: (§3)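 Chloroquine IC50 was measured with the chemoreversal agent fixed at 500 nM in K1 or 7G8 and in sensitive 3D7 (means, n = 3). The resistance ratio is the chloroquine IC50 in K1 or 7G8 divided by the chloroquine IC50 in 3D7.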

Plasmodium falciparum [22] = test: Potentiation of chloroquine-induced antimalarial activity against chloroquine-sensitive Plasmodium falciparum 3D7 isolate MRA-102 assessed as reduction in chloroquine IC50 at 500 nM relative to chloroquine alone; assay type: functional
Plasmodium falciparum [23] = test: Intrinsic antimalarial activity against intermediate chloroquine-resistant Plasmodium falciparum 7G8 isolate MRA-154 harboring CRT SVMNT haplotype mutant assessed as reduction in parasite viability at 500 nM; assay type: functional, organism-based
[24] = system: T1, Chloroquine resistance transporter (Plasmodium falciparum), Q9N623 [K76T]; test: Inhibition of CRT K76T mutant in chloroquine/artemisinin-resistant Plasmodium falciparum NHP4773 assessed as reversal of chloroquine resistance by measuring reduction in chloroquine IC50 at 500 nM relative to chloroquine alone
Plasmodium falciparum [25] = test: Intrinsic antimalarial activity against chloroquine/artemisinin-resistant Plasmodium falciparum ARS272 harboring CRT K76T mutant assessed as reduction in parasite viability at 500 nM; assay type: functional, organism-based
[26] = Resistance index, ratio of chloroquine IC50 for intermediate chloroquine-resistant Plasmodium falciparum 7G8 isolate MRA-154 CRT SVMNT haplotype mutant to chloroquine IC50 for chloroquine-sensitive Plasmodium falciparum 3D7 isolate MRA-102 at 500 nM; how it was run: as §3
[27] = system: Plasmodium falciparum 7G8; test: Inhibition of CRT SVMNT haplotype mutant in intermediate chloroquine-resistant Plasmodium falciparum 7G8 isolate MRA-154 t assessed as reversal of chloroquine resistance by measuring reduction in chloroquine IC50 at 500 nM relative to chloroquine alone
[28] = Cytotoxicity against human AC10 cells assessed as reduction in cell viability by CellTiter-Glo assay; assay type: cell-based; how it was run: as §2

## NC(=O)C(CCN1CCC(O)(c2ccc(Cl)cc2)CC1)(c1ccccc1)c1ccccc1
Plasmodium falciparum K1 [1]
  Activity: 73.5%
[2]
  Papp at 16 h: 1.78 ×10⁻⁶ cm/s
Plasmodium falciparum [3]
  Activity: inactive
Plasmodium falciparum [4]
  Activity: inactive
[5]
  Ratio IC50: 1.01
Plasmodium falciparum [6]
  Activity: inactive
Plasmodium falciparum [7]
  Ratio IC50: 1.06
[8]
  EC50: 0.482 µM
[9]
  Papp at 6 h: 0.65 ×10⁻⁶ cm/s
Plasmodium falciparum [10]
  Activity: inactive
[11]
  Ratio IC50: 0.94
[12]
  Ratio IC50: 1.16
Plasmodium falciparum K1 [13]
  Ratio IC50: 0.89
Plasmodium falciparum [14]
  Activity: inactive
[15]
  selectivity ratio: 210
[16]
  Ratio IC50: 0.91
TAMH
  IC50: 101 µM
Plasmodium falciparum [17]
  Activity: inactive
[18]
  selectivity ratio: 94
[19]
  solubility kinetic at 24 h: > 450 µg/mL
Plasmodium falciparum [20]
  Activity: inactive
[21]
  Ratio IC50: 14.8
Plasmodium falciparum [22]
  Ratio IC50: 1.23
Plasmodium falciparum [23]
  Activity: inactive
[24]
  Ratio IC50: 0.96
Plasmodium falciparum [25]
  Activity: inactive
[26]
  Ratio IC50: 6.2
[27]
  Ratio IC50: 1.25
[28]
  IC50: 45.2 µM
